The subject of one assay is Escherichia coli. Put plainly: Minimum inhibitory concentration against Escherichia coli UC6674. The format is functional. Summed up:
(§1)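 Broth microdilution MIC following the NCCLS M7-A4 approved standard for dilution susceptibility testing of aerobically growing bacteria. The method is taken as accurate to within one dilution.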

The test system of assay [1] is Enterococcus faecalis. Put plainly: Minimum inhibitory concentration against Enterococcus faecalis UC9217. Type of assay: functional. In a few lines:
as §1

In a further assay the test system is Streptococcus pneumoniae. Put plainly: Minimum inhibitory concentration against penicillin-susceptible Streptococcus pneumoniae UC9912. Type of assay: functional. In a few lines: as §1
For assay [2], the system named is Staphylococcus aureus. The experiment in a line: Minimum inhibitory concentration against methicillin, ciprofloxacin, rifampin, imipenem-resistant Staphylococcus aureus UC12673. Type of assay: functional. Summed up:
(§2)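 MIC determined by standard broth microdilution following the NCCLS M7-A4 approved standard for dilution susceptibility testing of aerobically growing bacteria.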

Assay [3] has as its system Staphylococcus epidermidis. Put plainly: Minimum inhibitory concentration against methicillin-resistant Staphylococcus epidermidis UC12084.
Assay [4] deals with Staphylococcus aureus. Put plainly: Minimum inhibitory concentration against methicillin-susceptible Staphylococcus aureus UC9213. The format is functional. Summed up: as §2
In another assay the test system is Haemophilus influenzae. Put plainly: Minimum inhibitory concentration against ampicillin-reisitant Haemophilus influenzae UC30063. Type of assay: functional. In a few lines:
as §1

Assay [5] has as its system Staphylococcus epidermidis. Put plainly: Minimum inhibitory concentration against methicillin-resistant Staphylococcus epidermidis UC12084; Range is from 1-2 ug/mL.
Assay [6] has as its system Enterococcus faecalis. The experiment in a line: Minimum inhibitory concentration against Enterococcus faecalis UC9217; Range is from 2-4 ug/mL. The format is functional. Summed up: as §1
Setting [7] is: Streptococcus pneumoniae, read-out: MIC.
The mark [8] stands for this setting: Haemophilus influenzae, read-out: MIC.

SMILES strings stand for the structures. ≈ marks a conversion by molar mass, not a printed value. Bounds are passed on as bounds.

With `CC(=O)NC[C@H]1CN(c2cc(F)c(N3C[C@@H]4[C@H](C3)[C@H]4C(=O)N(C)C)c(F)c2)C(=O)O1`, the MIC in the assay with Escherichia coli was greater than 64 µg/mL; with Enterococcus faecalis [1], 4 µg/mL (≈ 9.47 µM); in the assay with Streptococcus pneumoniae (setting [7]), 2 µg/mL (≈ 4.73 µM); in the assay on Staphylococcus aureus [2], 4 µg/mL (≈ 9.47 µM); in assay [3] it was 2 µg/mL (≈ 4.73 µM); in the assay with Staphylococcus aureus [4] it was 4 µg/mL (≈ 9.47 µM). Further, in the assay with Haemophilus influenzae (setting [8]), the MIC came out at 64 µg/mL (≈ 152 µM).
`CC(=O)NC[C@H]1CN(c2cc(F)c(N3C[C@@H]4[C@H](C3)[C@H]4NC(=O)CO)c(F)c2)C(=O)O1`: the MIC was greater than 64 µg/mL against Escherichia coli; 8 µg/mL (≈ 18.8 µM) against Enterococcus faecalis [1]; 2 µg/mL (≈ 4.71 µM) in the assay with Streptococcus pneumoniae (setting [7]); 16 µg/mL (≈ 37.7 µM) against Staphylococcus aureus [2]; 4 µg/mL (≈ 9.42 µM) in [3]; 16 µg/mL (≈ 37.7 µM) with Staphylococcus aureus [4]. Moreover, in the assay with Haemophilus influenzae (setting [8]), the MIC came to 64 µg/mL (≈ 151 µM).
As for `CC(=O)NC[C@H]1CN(c2cc(F)c(N3C[C@@H]4[C@H](C3)[C@H]4C(N)=O)c(F)c2)C(=O)O1`, the MIC is greater than 64 µg/mL in the assay with Escherichia coli; 2 µg/mL (≈ 5.07 µM) with Enterococcus faecalis [1]; 1 µg/mL (≈ 2.54 µM) with Streptococcus pneumoniae (setting [7]); 4 µg/mL (≈ 10.1 µM) with Staphylococcus aureus [2]; 2 µg/mL (≈ 5.07 µM) in assay [3]; 4 µg/mL (≈ 10.1 µM) with Staphylococcus aureus [4]. In addition, the MIC in the assay with Haemophilus influenzae (setting [8]) was 32 µg/mL (≈ 81.1 µM).
With `CC(=O)NC[C@H]1CN(c2cc(F)c(N3C[C@@H]4[C@@H](N)[C@@H]4C3)c(F)c2)C(=O)O1` (stereo in doubt), the MIC is greater than 64 µg/mL against Escherichia coli; 4 µg/mL (≈ 10.9 µM) against Enterococcus faecalis [1]; 1 µg/mL (≈ 2.73 µM) in the assay with Streptococcus pneumoniae; 4 µg/mL (≈ 10.9 µM) in the assay on Staphylococcus aureus [2]; 1 µg/mL (≈ 2.73 µM) in [3]; 8 µg/mL (≈ 21.8 µM) with Staphylococcus aureus [4]. In the assay with Haemophilus influenzae, this molecule showed an MIC of 32 µg/mL (≈ 87.3 µM).
For the molecule `CC(=O)NC[C@H]1CN(c2cc(F)c(N3C[C@@H]4[C@H](C3)[C@H]4NS(C)(=O)=O)c(F)c2)C(=O)O1`, the MIC is greater than 64 µg/mL against Escherichia coli; 2 µg/mL (≈ 4.5 µM) in the assay with Enterococcus faecalis [1]; 1 µg/mL (≈ 2.25 µM) with Streptococcus pneumoniae (setting [7]); 4 µg/mL (≈ 9 µM) against Staphylococcus aureus [2]; 1 µg/mL (≈ 2.25 µM) in assay [3]; 4 µg/mL (≈ 9 µM) against Staphylococcus aureus [4]. In addition, the MIC in the assay on Haemophilus influenzae (setting [8]) worked out at 32 µg/mL (≈ 72 µM).
Regarding `O=C(NC[C@H]1CN(c2cc(F)c(N3C[C@@H]4[C@H](C3)[C@H]4C(=O)O)c(F)c2)C(=O)O1)C(F)F`, the MIC with Enterococcus faecalis [1] came out at 0.5 µg/mL (≈ 1.16 µM); in the assay with Streptococcus pneumoniae (setting [7]), 1 µg/mL (≈ 2.32 µM); with Staphylococcus aureus [2], 0.5 µg/mL (≈ 1.16 µM); in assay [3], 0.5 µg/mL (≈ 1.16 µM); against Staphylococcus aureus [4], 1 µg/mL (≈ 2.32 µM); with Haemophilus influenzae (setting [8]), 4 µg/mL (≈ 9.27 µM).
With `O=C(NC[C@H]1CN(c2cc(F)c(N3C[C@@H]4[C@H](C3)[C@H]4C(=O)O)c(F)c2)C(=O)O1)C(Cl)Cl`, the MIC was determined as 0.5 µg/mL (≈ 1.08 µM) against Enterococcus faecalis [1]; 0.5 µg/mL (≈ 1.08 µM) in the assay with Streptococcus pneumoniae (setting [7]); 0.5 µg/mL (≈ 1.08 µM) in the assay with Staphylococcus aureus [2]; 0.5 µg/mL (≈ 1.08 µM) in assay [3]; 1 µg/mL (≈ 2.15 µM) with Staphylococcus aureus [4]; 4 µg/mL (≈ 8.62 µM) in the assay on Haemophilus influenzae (setting [8]).
As to `CC(=O)NC[C@H]1CN(c2cc(F)c(N3C[C@@H]4[C@H](C3)[C@H]4NC(=O)Nc3ccccc3)c(F)c2)C(=O)O1`, the MIC against Escherichia coli is greater than 64 µg/mL; in the assay with Enterococcus faecalis [1], 2 µg/mL (≈ 4.12 µM); in the assay on Streptococcus pneumoniae (setting [7]), 1 µg/mL (≈ 2.06 µM); against Staphylococcus aureus [2], 4 µg/mL (≈ 8.24 µM); in assay [3], 2 µg/mL (≈ 4.12 µM); with Staphylococcus aureus [4], 8 µg/mL (≈ 16.5 µM). The MIC with Haemophilus influenzae (setting [8]) is greater than 64 µg/mL.
Regarding `CC(=O)NC[C@H]1CN(c2cc(F)c(N3C[C@H]4C[C@H]4C3)c(F)c2)C(=O)O1`, the MIC with Escherichia coli was greater than 64 µg/mL; against Enterococcus faecalis [1], 2 µg/mL (≈ 5.69 µM); in the assay with Streptococcus pneumoniae (setting [7]), 0.5 µg/mL (≈ 1.42 µM); against Staphylococcus aureus [2], 2 µg/mL (≈ 5.69 µM); in assay [3], 1 µg/mL (≈ 2.85 µM); in the assay with Staphylococcus aureus [4] it was 2 µg/mL (≈ 5.69 µM). For the same molecule, the MIC in the assay with Haemophilus influenzae (setting [8]) came to 64 µg/mL (≈ 182 µM).
As for `CC(=O)NC[C@H]1CN(c2cc(F)c(N3C[C@@H]4[C@H](C3)[C@H]4C(=O)NCc3ccccn3)c(F)c2)C(=O)O1`, the MIC against Enterococcus faecalis [1] was 1 µg/mL (≈ 2.06 µM); in the assay with Streptococcus pneumoniae (setting [7]) it was 0.5 µg/mL (≈ 1.03 µM); in the assay on Staphylococcus aureus [2] it was 4 µg/mL (≈ 8.24 µM); in assay [3] it was 1 µg/mL (≈ 2.06 µM); against Staphylococcus aureus [4], 4 µg/mL (≈ 8.24 µM); in the assay on Haemophilus influenzae (setting [8]), greater than 64 µg/mL.
With `N[C@@H]1[C@H]2CN(c3c(F)cc(N4C[C@H](CNC(=O)C(F)F)OC4=O)cc3F)C[C@@H]12`, the MIC with Enterococcus faecalis [1] worked out at 2 µg/mL (≈ 4.97 µM); in the assay with Streptococcus pneumoniae (setting [7]), 1 µg/mL (≈ 2.49 µM); in the assay on Staphylococcus aureus [2] it was 2 µg/mL (≈ 4.97 µM); in [3], 2 µg/mL (≈ 4.97 µM); against Staphylococcus aureus [4] it was 4 µg/mL (≈ 9.94 µM); in the assay with Haemophilus influenzae (setting [8]), 8 µg/mL (≈ 19.9 µM).
Turning to `CC(=O)NC[C@H]1CN(c2cc(F)c(N3C[C@@H]4[C@H](C3)[C@H]4C(=O)NOCc3ccccc3)c(F)c2)C(=O)O1`, the MIC was greater than 64 µg/mL in the assay on Escherichia coli; 2 µg/mL (≈ 4 µM) with Enterococcus faecalis [1]; 1 µg/mL (≈ 2 µM) in the assay on Streptococcus pneumoniae (setting [7]); 2 µg/mL (≈ 4 µM) against Staphylococcus aureus [2]; 1 µg/mL (≈ 2 µM) in assay [3]; 4 µg/mL (≈ 7.99 µM) against Staphylococcus aureus [4]. In addition, the MIC in the assay with Haemophilus influenzae (setting [8]) was greater than 64 µg/mL.
In the case of `CC(=O)NC[C@H]1CN(c2cc(F)c(N3C[C@@H]4[C@H](C3)[C@H]4NC(C)=O)c(F)c2)C(=O)O1`, the MIC in the assay on Escherichia coli is greater than 64 µg/mL; in the assay on Streptococcus pneumoniae (setting [7]) it was 1 µg/mL (≈ 2.45 µM); against Staphylococcus aureus [2] it was 4 µg/mL (≈ 9.79 µM); in assay [5], 2 µg/mL (≈ 4.9 µM); in the assay with Enterococcus faecalis [6], 4 µg/mL (≈ 9.79 µM); against Staphylococcus aureus [4], 4 µg/mL (≈ 9.79 µM). In addition, the MIC in the assay with Haemophilus influenzae (setting [8]) was found to be 64 µg/mL (≈ 157 µM).

These data come from ChEMBL document CHEMBL1140345, “Conformational constraint in oxazolidinone antibacterials. Synthesis and structure-activity studies of (azabicyclo[3.1.0]hexylphenyl)oxazolidinones” (2005).
